The source made the active and inactive calls. The rule behind the calls is not given here.
Assays:
[1] = system: A549; experiment: Cytotoxicity against human A549 cells by SRB assay; type: functional, cell-based
Procedure, shortened: (§1)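 Cells at 3.5 × 10^4 cells/mL in RPMI 1640 with 10% heat-inactivated FBS were exposed to a range of concentrations for 72 h. They were then TCA-fixed (10%) and stained with sulforhodamine B. Growth is expressed as % of solvent-treated control, and IC50 is obtained by non-linear regression. Means of ≥3 experiments.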

[2] = Cytotoxicity against human HCT116 cells by SRB assay; type: functional, cell-based; settings: HCT-116; procedure, shortened: as §1
[3] = system: A549; experiment: Antiproliferative activity against human A549 cells assessed as shrunken and sharp shape at 0.4 uM after 24 hrs by phase contrast microscopy; type: functional, cell-based
Procedure, shortened: (§2)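 A549 cells (RPMI 1640, 10% heat-inactivated FBS, 37 °C, 5% CO2) exposed to 0.2–1.6 µM for 24 h; TSA 0.4 µM run alongside. Cell shape examined by phase-contrast microscopy.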

[4] = molecular target: T1, Histone deacetylase (Homo sapiens) (UniProt Q13547+O15379+Q9UBN7+Q92769+Q9UQL6+Q8WUI4+Q9BY41+Q96DB2+P56524+Q9UKV0+Q969S8); experiment: Inhibition of HDAC in human A549 cells at 1.6 uM after 24 hrs by fluorescence assay; type: cell-based
[5] = molecular target: T1, Histone deacetylase (Homo sapiens); experiment: Inhibition of HDAC in human A549 cells assessed as increase in acetylated histone 3 expression level at 1.6 uM after 24 hrs by western blotting analysis; type: cell-based
Procedure, shortened: (§3)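 After 24 h exposure (0.2–1.6 µM), A549 lysates were prepared in Tris-HCl pH 6.8/4% SDS buffer with protease and phosphatase inhibitors at 4 °C. Equal protein was separated by SDS-PAGE and transferred to PVDF. Membranes were blocked in 5% BSA/TBS-Tween for 2 h, incubated with primary antibody overnight at 4 °C, then HRP secondary for 1 h, with chemiluminescent detection.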

[6] = system: A549; experiment: Antitumor activity against human A549 cells xenografted in athymic BALB/c nu/nu mouse assessed as reduction in tumor weight at 30 mg/kg, ip administered thrice a week measured after 35 days relative to vehicle-treated control; type: functional, organism-based; design: dose 30 mg/kg
Procedure, shortened: (§4)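 Male BALB/c nu/nu mice (6 weeks) were implanted s.c. in the right flank with 1 × 10^7 A549 cells. Dosing started at tumor volume 50–60 mm3, with 6 mice per group. Treatment was 15 or 30 mg/kg i.p. three times weekly in 0.05% Tween-80/0.9% NaCl, with vehicle and paclitaxel 5 mg/kg controls. Tumor volume was followed to day 35, and end-point tumors were weighed.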

[7] = system: A549; experiment: (§5) Antitumor activity against human A549 cells xenografted in athymic BALB/c nu/nu mouse assessed as change in cell number in central region of tumor at 15 to 30 mg/kg, ip administered thrice a week measured after 35 days by immunohistochemical analysis relative to vehicle-treated control; type: functional, organism-based
Procedure, shortened: (§6)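 In the A549 nude-mouse xenograft (15 or 30 mg/kg i.p. thrice weekly, vehicle control), end-point tumor sections were incubated overnight at 4 °C with Ki-67 antibody. Detection used an HRP polymer system with hematoxylin-eosin counterstain, and sections were imaged by light microscopy.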

[8] = system: A549; experiment: Induction of phosphorylated AKT level in human A549 cells after 24 hrs by Western blotting analysis; type: cell-based; procedure, shortened: as §3
[9] = molecular target: T1, Histone deacetylase (Homo sapiens); experiment: Inhibition of HDAC in human A549 cells assessed as increase in acetylated histone 3 expression level after 24 hrs by western blotting analysis; type: cell-based; procedure, shortened: as §3
[10] = system: A549; experiment: Antiproliferative activity against human A549 cells assessed as shrunken and sharp shape at 1.6 uM after 24 hrs by phase contrast microscopy; type: functional, cell-based; procedure, shortened: as §2
[11] = system: A549; experiment: Antitumor activity against human A549 cells xenografted in athymic BALB/c nu/nu mouse assessed as tumor growth inhibition at 15 mg/kg, ip administered thrice a week measured after 35 days relative to vehicle-treated control; type: functional; settings: 840 h, route intraperitoneal, read-out: TGI; procedure, shortened: as §4
[12] = molecular target: T1, Histone deacetylase (Homo sapiens); experiment: Inhibition of HDAC in human A549 cells after 24 hrs by fluorescence assay; type: cell-based
[13] = system: Mus musculus; experiment: Toxicity in athymic BALB/c nu/nu mouse xenografted with human A549 cells assessed as change in body weight at 15 to 30 mg/kg, ip administered thrice a week measured after 35 days relative to vehicle-treated control; type: organism-based; design: dose 15-30 mg/kg, route intraperitoneal; settings: in vivo, 840 h
[14] = system: A549; experiment: Induction of phosphorylated ERK level in human A549 cells after 24 hrs by Western blotting analysis; type: cell-based; procedure, shortened: as §3
[15] = system: A549; experiment: Antitumor activity against human A549 cells xenografted in athymic BALB/c nu/nu mouse assessed as reduction in tumor weight at 15 to 30 mg/kg, ip administered thrice a week measured after 35 days relative to vehicle-treated control; type: functional, organism-based; procedure, shortened: as §4
[16] = system: A549; experiment: Antiproliferative activity against human A549 cells assessed as morphological changes after 24 hrs by phase contrast microscopy; type: functional, cell-based; procedure, shortened: as §2
[17] = system: A549; experiment: Antitumor activity against human A549 cells xenografted in athymic BALB/c nu/nu mouse assessed as tumor growth inhibition at 30 mg/kg, ip administered thrice a week measured after 35 days relative to vehicle-treated control; type: functional; settings: 840 h, route intraperitoneal, read-out: TGI; procedure, shortened: as §4
[18] = system: A549; experiment: Antitumor activity against human A549 cells xenografted in athymic BALB/c nu/nu mouse assessed as change in cell number in edge or peripheral region of tumor at 15 to 30 mg/kg, ip administered thrice a week measured after 35 days by immunohistochemical analysis relative to vehicle-treated control; type: functional, organism-based; procedure, shortened: as §6
[19] = system: A549; experiment: as §5, with “inhibition of Ki-67 expression” for “change in cell number”, “central and edge” for “central”; type: functional, organism-based; procedure, shortened: as §6

CCCOc1ccc(C/C(=N/O)C(=O)NCCSSCCNC(=O)/C(Cc2ccc(OCCC)cc2)=N/O)cc1
IC50 [1]: 13.5 µM
IC50 [2]: 15.5 µM

O=C(NCCSSCCNC(=O)/C(Cc1ccc(F)cc1)=N/O)/C(Cc1ccc(F)cc1)=N\O
IC50 [1]: 3.5 µM
IC50 [2]: 3.78 µM

CO/N=C(/Cc1ccc(OC)c(Br)c1)C(=O)NCCSSCCNC(=O)/C(Cc1ccc(OC)c(Br)c1)=N\OC
IC50 [1]: 9.2 µM
IC50 [2]: 10.7 µM

O=C(NCCSSCCNC(=O)/C(Cc1ccc([N+](=O)[O-])cc1)=N/O)/C(Cc1ccc([N+](=O)[O-])cc1)=N\O
IC50 [1]: 2.66 µM
IC50 [2]: 1.8 µM

CO/N=C(/Cc1ccc(OC)cc1)C(=O)NCCSSCCNC(=O)/C(Cc1ccc(OC)cc1)=N\OC
IC50 [1]: > 100 µM
IC50 [2]: > 100 µM

O=C(NCCCCl)/C(Cc1ccc(OCc2ccccc2)cc1)=N\O
IC50 [1]: > 100 µM
IC50 [2]: > 100 µM

O=C(NCCSSCCNC(=O)/C(Cc1c2ccccc2cc2ccccc12)=N\O)/C(Cc1c2ccccc2cc2ccccc12)=N\O
IC50 [1]: 18.5 µM
IC50 [2]: 28.4 µM

O=C(NCCSSCCNC(=O)/C(Cc1ccc(Oc2ccccc2)cc1)=N/O)/C(Cc1ccc(Oc2ccccc2)cc1)=N\O
IC50 [1]: > 100 µM
IC50 [2]: 20.4 µM

O=C(NCCSCCNC(=O)/C(Cc1ccc(OCc2ccccc2)cc1)=N\O)/C(Cc1ccc(OCc2ccccc2)cc1)=N\O
IC50 [1]: 2.5 µM
IC50 [2]: > 100 µM

O=C(NCCSSCCNC(=O)/C(Cc1ccccc1)=N/O)/C(Cc1ccccc1)=N\O
IC50 [1]: 6.55 µM
IC50 [2]: 6.22 µM

CC(C)(C)c1ccc(C/C(=N/O)C(=O)NCCSSCCNC(=O)/C(Cc2ccc(C(C)(C)C)cc2)=N/O)cc1
IC50 [1]: 1.78 µM
IC50 [2]: 1.67 µM

O=C(NCCSSCCNC(=O)/C(Cc1cc(Cl)cc(Cl)c1Cl)=N/O)/C(Cc1cc(Cl)cc(Cl)c1Cl)=N\O
IC50 [1]: 5.09 µM
IC50 [2]: 4.23 µM

O=C(NCCSSCCNC(=O)/C(Cc1cc(Cl)cc(Cl)c1)=N/O)/C(Cc1cc(Cl)cc(Cl)c1)=N\O
IC50 [1]: 2.28 µM
IC50 [2]: 2.1 µM

CC(/C=C/C(=O)NO)=C\[C@@H](C)C(=O)c1ccc(N(C)C)cc1
Activity [3]: Active

O=C(NCCSSCCNC(=O)/C(Cc1ccc(Br)cc1)=N/O)/C(Cc1ccc(Br)cc1)=N\O
IC50 [1]: 5.89 µM
IC50 [2]: 7.24 µM

O=C(NCCSSCCNC(=O)/C(Cc1ccc(Cl)cc1)=N/O)/C(Cc1ccc(Cl)cc1)=N\O
IC50 [1]: 2.58 µM
IC50 [2]: 2.03 µM

O=C(NCCS)/C(Cc1ccc(OCc2ccccc2)cc1)=N\O
IC50 [1]: 40 µM
IC50 [2]: 85.1 µM

O=C(NCCSSCCNC(=O)/C(Cc1ccc(OC2CCCC2)cc1)=N/O)/C(Cc1ccc(OC2CCCC2)cc1)=N\O
IC50 [1]: 1.4 µM
IC50 [2]: 5.34 µM

O=C(NCCSSCCNC(=O)/C(Cc1cccc2ccccc12)=N/O)/C(Cc1cccc2ccccc12)=N\O
IC50 [1]: > 100 µM
IC50 [2]: > 100 µM

COc1ccc(C/C(=N/O)C(=O)NCCSSCCNC(=O)/C(Cc2ccc(OC)cc2)=N/O)cc1
IC50 [1]: 2.81 µM
IC50 [2]: 4.39 µM

Cc1ccc(C/C(=N/O)C(=O)NCCSSCCNC(=O)/C(Cc2ccc(C)cc2)=N/O)cc1
IC50 [1]: 6.09 µM
IC50 [2]: 5.63 µM

O=C(NCCSSCCNC(=O)/C(Cc1ccc(O)c(Br)c1)=N/O)/C(Cc1ccc(O)c(Br)c1)=N/O [PSAMMAPLIN A]
IC50 [1]: 1.18 µM
inhibition [4]: Active
IC50 [2]: 1.62 µM
inhibition [5]: Active
Activity [6]: Active

O=C(NCCSSCCNC(=O)/C(Cc1ccc(OCc2ccccc2)cc1)=N/O)/C(Cc1ccc(OCc2ccccc2)cc1)=N\O
IC50 [1]: 1.12 µM
IC50 [2]: 1.57 µM

CCOc1ccc(C/C(=N/O)C(=O)NCCSSCCNC(=O)/C(Cc2ccc(OCC)cc2)=N/O)cc1
IC50 [1]: 1.37 µM
IC50 [2]: 1.61 µM

O=C(NCCSSCCNC(=O)/C(Cc1ccc(Cl)c(Cl)c1)=N/O)/C(Cc1ccc(Cl)c(Cl)c1)=N\O
IC50 [1]: 1.6 µM
IC50 [2]: 1.46 µM

O=C(NCCSSCCNC(=O)/C(Cc1ccc2ccccc2c1)=N/O)/C(Cc1ccc2ccccc2c1)=N\O
Activity [7]: inactive
Activity [8]: Dose-dependent effect
inhibition [9]: Dose-dependent effect
Activity [10]: Active
inhibition in vivo at 15 mg/kg [11]: 30.4%
inhibition [12]: Dose-dependent effect
Activity [13]: Non-toxic
Activity [14]: Dose-dependent effect
Activity [15]: Active
Activity [1]: Dose-dependent effect
IC50 [1]: 1.2 µM
Activity [16]: Dose-dependent effect
inhibition in vivo at 30 mg/kg [17]: 47.6%
IC50 [2]: 1.3 µM
Activity [18]: Active
inhibition [19]: Active

O=C(NCCCCCCNC(=O)/C(Cc1ccc(OCc2ccccc2)cc1)=N\O)/C(Cc1ccc(OCc2ccccc2)cc1)=N\O
IC50 [1]: 20.1 µM
IC50 [2]: > 100 µM

O=C(NCCCl)/C(Cc1ccc(OCc2ccccc2)cc1)=N\O
IC50 [1]: > 100 µM
IC50 [2]: > 100 µM

CCCCOc1ccc(C/C(=N/O)C(=O)NCCSSCCNC(=O)/C(Cc2ccc(OCCCC)cc2)=N/O)cc1
IC50 [1]: 41.1 µM
IC50 [2]: 23.8 µM

From ChEMBL document CHEMBL3414537, “Efficient synthesis and biological activity of Psammaplin A and its analogues as antitumor agents” (Eur J Med Chem, 2015)
